# ChEMBL document CHEMBL1157864, “Synthesis of some novel 2-substituted-5-[isopropylthiazole] clubbed 1,2,4-triazole and 1,3,4-oxadiazoles as potential antimicrobial and antitubercular agents” (Eur J Med Chem, 2010)
# Experiments:
# Format in all cases: functional
# [1] = system: Staphylococcus aureus; assay: Antimicrobial activity against Staphylococcus aureus ATCC 11632 after 24 hrs by broth microdilution assay; conditions: ATCC 11632, 24 h
# Outline: (§1)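 Broth dilution MIC. Stock is 10 mg compound in 1 mL DMSO, serially diluted in Mueller–Hinton broth for bacteria or Sabouraud liquid medium for yeasts and mould. Tubes are inoculated at 10⁵ cfu/mL and incubated at 37 °C for 24 h. Controls are medium alone and medium with DMSO at matching dilutions. MIC is the lowest concentration giving complete growth inhibition.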
# [2] = system: Enterococcus faecalis; assay: Antimicrobial activity against Streptococcus faecalis ATCC 14506 after 24 hrs by broth microdilution assay; conditions: ATCC 14506, 24 h; outline: as §1
# [3] = system: Bacillus subtilis; assay: Antimicrobial activity against Bacillus subtilis ATCC 60511 after 24 hrs by broth microdilution assay; conditions: ATCC 60511, 24 h; outline: as §1
# [4] = system: Klebsiella pneumoniae; assay: Antimicrobial activity against Klebsiella pneumoniae ATCC 10031 after 24 hrs by broth microdilution assay; conditions: ATCC 10031, 24 h; outline: as §1
# [5] = system: Escherichia coli; assay: Antimicrobial activity against Escherichia coli ATCC 10536 after 24 hrs by broth microdilution assay; conditions: ATCC 10536, 24 h; outline: as §1
# [6] = system: Pseudomonas aeruginosa; assay: Antimicrobial activity against Pseudomonas aeruginosa ATCC 10145 after 24 hrs by broth microdilution assay; conditions: ATCC 10145, 24 h; outline: as §1
# [7] = system: Saccharomyces cerevisiae; assay: Antimicrobial activity against Saccharomyces cerevisiae ATCC 9763 after 24 hrs by broth microdilution assay; conditions: ATCC 9763, 24 h; outline: as §1
# [8] = system: Candida tropicalis; assay: Antimicrobial activity against Candida tropicalis ATCC 1369 after 24 hrs by broth microdilution assay; conditions: ATCC 1369, 24 h; outline: as §1
# [9] = system: Aspergillus niger; assay: Antimicrobial activity against Aspergillus niger ATCC 6275 after 24 hrs by broth microdilution assay; conditions: ATCC 6275, 24 h; outline: as §1
# [10] = system: Mycobacterium tuberculosis; assay: Antimycobacterial activity against Mycobacterium tuberculosis H37Rv after 21 days by broth dilution assay; conditions: 504 h
# Outline: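 Middlebrook 7H9 broth with 10% albumin-dextrose-catalase and 0.2% glycerol; frozen culture thawed, diluted to 10⁵ cfu/mL and used as inoculum. Compounds taken up in DMSO and diluted twice in broth, 1.3% DMSO final. Incubated at 37 °C. Growth judged by eye against drug-free and inoculum-free controls and isoniazid. MIC is the lowest concentration inhibiting ≥99% of the starting population.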
SMILES,MIC [1] [µg/mL],MIC [2] [µg/mL],MIC [3] [µg/mL],MIC [4] [µg/mL],MIC [5] [µg/mL],MIC [6] [µg/mL],MIC [7] [µg/mL],MIC [8] [µg/mL],MIC [9] [µg/mL],MIC [10] [µg/mL]
CC(C)c1csc(-c2nnc(S)n2-c2ccccc2)n1,16,125,16,31.2,16,31.2,8,16,16,31.2
Cc1ccc(-c2nn3c(-c4nc(C(C)C)cs4)nnc3s2)cc1,125,125,62.5,250,125,62.5,250,125,125,31.2
CC(C)c1csc(-c2nnc(S)n2/N=C/c2ccc(Br)cc2)n1,62.5,125,125,125,62.5,62.5,125,62.5,62.5,125
Cc1ccc(-c2nnc(-c3nc(C(C)C)cs3)o2)cc1,31.2,16,31.2,125,62.5,125,62.5,125,31.2,16
OC(Cn1cncn1)(Cn1cncn1)c1ccc(F)cc1F [FLUCONAZOLE],,,,,,,≤ 1,≤ 1,≤ 1,
CC(=O)N1N=C(c2nc(C(C)C)cs2)OC1(C)c1ccc(Br)cc1 (stereo unspecified),16,16,31.2,16,62.5,16,31.2,31.2,31.2,125
COc1ccc(-c2nn3c(-c4nc(C(C)C)cs4)nnc3s2)cc1,31.2,16,125,31.2,125,31.2,16,16,31.2,31.2
COc1cc(/C=N/n2c(S)nnc2-c2nc(C(C)C)cs2)cc(OC)c1OC,125,62.5,125,62.5,62.5,125,62.5,125,62.5,125
CC(=O)N1N=C(c2nc(C(C)C)cs2)OC1(C)c1ccccc1 (stereo unspecified),31.2,31.2,62.5,62.5,62.5,31.2,125,31.2,62.5,62.5
CC(C)c1csc(-c2nnc(-c3ccccc3)o2)n1,31.2,16,62.5,250,125,62.5,62.5,125,125,31.2
CSc1nnc(-c2nc(C(C)C)cs2)n1-c1ccccc1,16,16,31.2,31.2,62.5,16,16,16,31.2,62.5
CC(=O)N1N=C(c2nc(C(C)C)cs2)OC1(C)C,62.5,125,125,125,125,125,62.5,62.5,62.5,125
CC(=O)N1N=C(c2nc(C(C)C)cs2)OC1(C)c1ccc(C)cc1 (stereo unspecified),125,125,16,31.2,16,125,16,31.2,31.2,31.2
CC(C)c1csc(-c2nnc(S)n2/N=C/C=C/c2ccccc2)n1,8,31.2,8,4,4,16,31.2,31.2,125,4
COc1cc(/C=N/n2c(S)nnc2-c2nc(C(C)C)cs2)ccc1O,250,125,125,125,125,125,250,125,125,62.5
CC(=O)N1N=C(c2nc(C(C)C)cs2)OC1(C)c1ccc([N+](=O)[O-])cc1 (stereo unspecified),31.2,62.5,62.5,62.5,16,31.2,31.2,62.5,31.2,125

SMILES,MIC [1] [µg/mL],MIC [2] [µg/mL],MIC [3] [µg/mL],MIC [4] [µg/mL],MIC [5] [µg/mL],MIC [6] [µg/mL],MIC [7] [µg/mL],MIC [8] [µg/mL],MIC [9] [µg/mL],MIC [10] [µg/mL]
NNC(=O)c1ccncc1 [ISONIAZID],,,,,,,,,,0.25
CC(C)c1csc(-c2nnc(S)n2/N=C/c2ccccc2O)n1,250,250,250,250,250,250,125,125,125,62.5
CC(C)c1csc(-c2nnc(-c3ccc(O)cc3)o2)n1,62.5,62.5,31.2,62.5,62.5,62.5,62.5,125,125,125
CC(C)c1csc(-c2nnc(S)n2/N=C/c2ccc(N(C)C)cc2)n1,16,125,31.2,16,16,16,31.2,125,16,125
O=C(O)c1cn(C2CC2)c2cc(N3CCNCC3)c(F)cc2c1=O [CIPROFLOXACIN],≤ 5,≤ 5,≤ 1,≤ 1,≤ 1,5,,,,
CC(C)c1csc(-c2nnc(S)n2/N=C/c2ccccc2)n1,250,31.2,31.2,31.2,62.5,31.2,125,62.5,62.5,62.5
COc1ccc(-c2nnc(-c3nc(C(C)C)cs3)o2)cc1,31.2,31.2,31.2,31.2,16,16,31.2,31.2,31.2,16
COc1ccc(C2(C)OC(c3nc(C(C)C)cs3)=NN2C(C)=O)cc1 (stereo unspecified),31.2,125,31.2,125,125,125,4,8,8,62.5
CC(C)c1csc(-c2nnc3sc(-c4ccccc4)nn23)n1,125,16,16,125,125,31.2,125,125,31.2,62.5
CC(=O)N1N=C(c2nc(C(C)C)cs2)OC1(C)c1ccc(O)cc1 (stereo unspecified),16,31.2,31.2,16,16,62.5,31.2,31.2,125,62.5
CC(C)c1csc(-c2nnc(-c3ccc(Cl)cc3)o2)n1,8,8,4,125,125,125,62.5,125,62.5,4
CC(C)c1csc(-c2nnc3sc(-c4ccc(Cl)cc4)nn23)n1,8,16,8,16,16,8,31.2,31.2,125,8
CC(C)c1csc(-c2nnc3sc(-c4ccc([N+](=O)[O-])cc4)nn23)n1,125,125,16,16,125,31.2,8,8,16,31.2
COc1ccc(/C=N/n2c(S)nnc2-c2nc(C(C)C)cs2)cc1,31.2,31.2,31.2,16,31.2,31.2,62.5,62.5,62.5,31.2
CCn1cc(C(=O)O)c(=O)c2cc(F)c(N3CCNCC3)cc21 [NORFLOXACIN],5,5,≤ 1,≤ 1,≤ 1,5,,,,
